Values after ≈ are worked out from the molar mass of the structure shown.
Legend:
Assay type in all cases: functional
[1] = tested on: Klebsiella pneumoniae; test: Antimicrobial activity against Klebsiella pneumoniae isolate KpL expressing beta-lactamase OXA-48 by Etest method
[2] = tested on: Escherichia coli; test: Antimicrobial activity against Escherichia coli isolate J53 harboring pI-1 containing beta-lactamase OXA-48 located within transposon Tn1999.2 by Etest method
In short: (§1)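 β-Lactam MICs read with Etest strips. Strains are E. coli J53 recipient and J53 transconjugants carrying OXA-48-positive plasmids recovered from clinical enterobacterial isolates.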

[3] = tested on: Escherichia coli; test: Antimicrobial activity against Escherichia coli isolate J53 harboring pE containing beta-lactamase OXA-48 located within transposon Tn1999.2 by Etest method; in short: as §1
[4] = tested on: Escherichia coli; test: Antimicrobial activity against Escherichia coli isolate J53 harboring p6A containing beta-lactamase OXA-48 located within transposon Tn1999 by Etest method; in short: as §1
[5] = tested on: Klebsiella pneumoniae; test: Antimicrobial activity against Klebsiella pneumoniae isolate KpI-1 expressing beta-lactamase OXA-48 and CTX-M-15 by Etest method
[6] = tested on: Klebsiella pneumoniae; test: Antimicrobial activity against Klebsiella pneumoniae isolate Kp11978 expressing beta-lactamase OXA-48, SHV-2a and TEM-1 by Etest method
[7] = tested on: Escherichia coli; test: Antimicrobial activity against Escherichia coli isolate J53 harboring pEnc1 containing beta-lactamase OXA-48 located within transposon Tn1999 by Etest method; in short: as §1
[8] = tested on: Citrobacter freundii; test: Antimicrobial activity against Citrobacter freundii isolate expressing beta-lactamase OXA-48 by Etest method
[9] = tested on: Escherichia coli; test: Antimicrobial activity against Escherichia coli isolate J53 harboring pBb containing beta-lactamase OXA-48 located within transposon Tn1999.2 by Etest method; in short: as §1
[10] = tested on: Escherichia coli; test: Antimicrobial activity against Escherichia coli isolate J53 harboring p7A containing beta-lactamase OXA-48 located within transposon Tn1999 by Etest method; in short: as §1
[11] = tested on: Klebsiella pneumoniae; test: Antimicrobial activity against Klebsiella pneumoniae isolate Kp7A expressing beta-lactamase OXA-48 by Etest method
In short: (§2)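 MICs of β-lactams read from Etest strips. The test organisms are carbapenem-resistant, OXA-48-positive clinical Enterobacteriaceae isolates recovered from Turkey, Lebanon, Egypt, France and Belgium.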

[12] = tested on: Klebsiella pneumoniae; test: Antimicrobial activity against Klebsiella pneumoniae isolate Kp4A expressing beta-lactamase OXA-48 and CTX-M-15 by Etest method
[13] = tested on: Klebsiella pneumoniae; test: Antimicrobial activity against Klebsiella pneumoniae isolate Kp6A expressing beta-lactamase OXA-48 and TEM-150 by Etest method
[14] = tested on: Escherichia coli; test: Antimicrobial activity against Escherichia coli isolate J53 by Etest method; in short: as §1
[15] = tested on: Escherichia coli; test: Antimicrobial activity against Escherichia coli isolate A expressing beta-lactamase OXA-48 and TEM-150 by Etest method
[16] = tested on: Escherichia coli; test: Antimicrobial activity against Escherichia coli isolate J53 harboring pBEL containing beta-lactamase OXA-48 located within transposon Tn1999.2 by Etest method; in short: as §1
[17] = tested on: Klebsiella pneumoniae; test: Antimicrobial activity against Klebsiella pneumoniae isolate KpBIC expressing beta-lactamase OXA-48 by Etest method; in short: as §2
[18] = tested on: Escherichia coli; test: Antimicrobial activity against Escherichia coli isolate J53 harboring p5A containing beta-lactamase OXA-48 located within transposon Tn1999 by Etest method; in short: as §1
[19] = tested on: Escherichia coli; test: Antimicrobial activity against Escherichia coli isolate J53 harboring pCF containing beta-lactamase OXA-48 located within transposon Tn1999 by Etest method; in short: as §1
[20] = tested on: Klebsiella pneumoniae; test: Antimicrobial activity against Klebsiella pneumoniae isolate Kp3A expressing beta-lactamase OXA-48 by Etest method; in short: as §2
[21] = tested on: Klebsiella pneumoniae; test: Antimicrobial activity against Klebsiella pneumoniae isolate Kp5A expressing beta-lactamase OXA-48 and SHV-5 by Etest method
[22] = tested on: Klebsiella pneumoniae; test: Antimicrobial activity against Klebsiella pneumoniae isolate KpB expressing OXA-48 and CTX-M-15 by Etest method
[23] = tested on: Escherichia coli; test: Antimicrobial activity against Escherichia coli isolate J53 harboring p3A containing beta-lactamase OXA-48 located within transposon Tn1999 by Etest method; in short: as §1
[24] = tested on: Klebsiella pneumoniae; test: Antimicrobial activity against Klebsiella pneumoniae isolate KpE expressing beta-lactamase OXA-48 and CTX-M-15 by Etest method
[25] = tested on: Escherichia coli; test: Antimicrobial activity against Escherichia coli isolate J53 harboring pI-2 containing beta-lactamase OXA-48 located within transposon Tn1999.2 by Etest method; in short: as §1
[26] = tested on: Escherichia coli; test: Antimicrobial activity against Escherichia coli isolate J53 harboring pL containing beta-lactamase OXA-48 located within transposon Tn1999.2 by Etest method; in short: as §1
[27] = tested on: Providencia rettgeri; test: Antimicrobial activity against Providencia rettgeri isolate expressing beta-lactamase OXA-48 and TEM-101 by Etest method
[28] = tested on: Escherichia coli; test: Antimicrobial activity against Escherichia coli isolate TOP10 harboring pPR containing beta-lactamase and TEM-101 by Etest method
In short: (§3)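 β-Lactam MICs read with Etest strips. Strains are E. coli TOP10 host and TOP10 transformants made with plasmid DNA extract when conjugation failed. Transformants were selected on LB agar with ticarcillin 50 μg/ml.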

[29] = tested on: Klebsiella pneumoniae; test: Antimicrobial activity against Klebsiella pneumoniae isolate KpI-2 expressing beta-lactamase OXA-48 and CTX-M-15 by Etest method
[30] = tested on: Escherichia coli; test: Antimicrobial activity against Escherichia coli isolate J53 harboring p4A containing beta-lactamase OXA-48 located within transposon Tn1999 by Etest method; in short: as §1
[31] = tested on: Escherichia coli; test: Antimicrobial activity against Escherichia coli isolate TOP10 by Etest method; in short: as §3
[32] = tested on: Escherichia coli; test: Antimicrobial activity against Escherichia coli isolate J53 harboring pEcA containing beta-lactamase OXA-48 located within transposon Tn1999.2 by Etest method; in short: as §1
[33] = tested on: Escherichia coli; test: Antimicrobial activity against Escherichia coli isolate J53 harboring pA-1 containing beta-lactamase OXA-48 located within transposon Tn1999 by Etest method; in short: as §1
[34] = tested on: Enterobacter cloacae; test: Antimicrobial activity against Enterobacter cloacae isolate 1 expressing beta-lactamase OXA-48 and SHV-5 by Etest method
[35] = tested on: Escherichia coli; test: Antimicrobial activity against Escherichia coli isolate TOP10 harboring pBIC containing beta-lactamase OXA-48 located within transposon Tn1999.2 by Etest method; in short: as §3
[36] = tested on: Enterobacter cloacae; test: Antimicrobial activity against Enterobacter cloacae isolate 2 expressing beta-lactamase OXA-48 and SHV-5 by Etest method
[37] = tested on: Klebsiella pneumoniae; test: Antimicrobial activity against Klebsiella pneumoniae isolate KpBEL expressing beta-lactamase OXA-48 by Etest method; in short: as §2
[38] = tested on: Escherichia coli; test: Antimicrobial activity against Escherichia coli isolate J53 harboring pEnc2 containing beta-lactamase OXA-48 located within transposon Tn1999 by Etest method; in short: as §1

| Compound | MIC [1] [µg/mL] | MIC [2] [µg/mL] | MIC [3] [µg/mL] | MIC [4] [µg/mL] | MIC [5] [µg/mL] | MIC [6] [µg/mL] | MIC [7] [µg/mL] | MIC [8] [µg/mL] | MIC [9] [µg/mL] | MIC [10] [µg/mL] | MIC [11] [µg/mL] | MIC [12] [µg/mL] | MIC [13] [µg/mL] | MIC [14] [µg/mL] | MIC [15] [µg/mL] | MIC [16] [µg/mL] | MIC [17] [µg/mL] | MIC [18] [µg/mL] | MIC [19] [µg/mL] | MIC [20] [µg/mL] | further results |
| --- | --- | --- | --- | --- | --- | --- | --- | --- | --- | --- | --- | --- | --- | --- | --- | --- | --- | --- | --- | --- | --- |
| CC(=O)OCC1=C(C(=O)O)N2C(=O)[C@@H](NC(=O)Cc3cccs3)[C@H]2SC1 [CEPHALOTHIN] | 32 (≈ 80.7 µM) | 16 (≈ 40.4 µM) | 16 (≈ 40.4 µM) | 16 (≈ 40.4 µM) | > 512 | > 512 | 16 (≈ 40.4 µM) | > 512 | 16 (≈ 40.4 µM) | 16 (≈ 40.4 µM) | > 512 | > 512 | > 512 | 4 (≈ 10.1 µM) | > 512 | 16 (≈ 40.4 µM) | > 512 | 16 (≈ 40.4 µM) | > 512 | > 512 | MIC [21]: > 512 µg/mL; MIC [22]: > 512 µg/mL; MIC [23]: 16 µg/mL (≈ 40.4 µM); MIC [24]: > 512 µg/mL; MIC [25]: 16 µg/mL (≈ 40.4 µM); MIC [26]: 8 µg/mL (≈ 20.2 µM); MIC [27]: > 512 µg/mL; MIC [28]: 16 µg/mL (≈ 40.4 µM); MIC [29]: > 512 µg/mL; MIC [30]: 16 µg/mL (≈ 40.4 µM); MIC [31]: 4 µg/mL (≈ 10.1 µM); MIC [32]: 16 µg/mL (≈ 40.4 µM); MIC [33]: 0.5 µg/mL (≈ 1.26 µM); MIC [34]: > 512 µg/mL; MIC [35]: 16 µg/mL (≈ 40.4 µM); MIC [36]: > 512 µg/mL; MIC [37]: 16 µg/mL (≈ 40.4 µM); MIC [38]: 16 µg/mL (≈ 40.4 µM) |
| CCN1CCN(C(=O)N[C@@H](C(=O)N[C@@H]2C(=O)N3[C@@H]2SC(C)(C)[C@@H]3C(=O)O)c2ccccc2)C(=O)C1=O [PIPERACILLIN] | 96 (≈ 185 µM) | 512 (≈ 989 µM) | 512 (≈ 989 µM) | > 512 | > 512 | > 512 | > 512 | > 512 | > 512 | > 512 | > 512 | > 512 | > 512 | 1 (≈ 1.93 µM) | > 256 | 128 (≈ 247 µM) | > 512 | > 512 | > 512 | > 512 | MIC [21]: > 512 µg/mL; MIC [22]: > 512 µg/mL; MIC [23]: 512 µg/mL (≈ 989 µM); MIC [24]: > 512 µg/mL; MIC [25]: 512 µg/mL (≈ 989 µM); MIC [26]: 64 µg/mL (≈ 124 µM); MIC [27]: > 256 µg/mL; MIC [28]: 128 µg/mL (≈ 247 µM); MIC [29]: > 512 µg/mL; MIC [30]: > 512 µg/mL; MIC [31]: 2 µg/mL (≈ 3.86 µM); MIC [32]: 128 µg/mL (≈ 247 µM); MIC [33]: 8 µg/mL (≈ 15.5 µM); MIC [34]: > 512 µg/mL; MIC [35]: > 512 µg/mL; MIC [36]: > 512 µg/mL; MIC [37]: > 256 µg/mL; MIC [38]: > 512 µg/mL |

Source: ChEMBL document CHEMBL1255404, “Spread of OXA-48-encoding plasmid in Turkey and beyond” (2010)
